Sampled rows, rich in hits. Any-hit rate of the full collection: about 1.9%.
DNA FID counter: fluorescent intercalator displacement, NS3 helicase counter-screen; DNA fluorescent intercalator displacement, fluorescence; inhibition, % at 7.9 µM; 0.17% of 290,000 active; AID 1845; in the data active means inhibition above about 37%;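 further: higher means more ethidium bromide displaced from hairpin DNA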
PP1 counter: blocks human PP1-alpha phosphatase, a PP5 counter-screen; 0.9% of 320,000 active; purified PP1alpha, OMFP fluorescence; P62136; inhibition, % at 6.7 µM;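 active means inhibition above the mean inhibition of all tested compounds plus 3 SD, computed separately for each screening campaign, cut at about 15% in these data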
Target sequence (P62136 whole entry, looked up): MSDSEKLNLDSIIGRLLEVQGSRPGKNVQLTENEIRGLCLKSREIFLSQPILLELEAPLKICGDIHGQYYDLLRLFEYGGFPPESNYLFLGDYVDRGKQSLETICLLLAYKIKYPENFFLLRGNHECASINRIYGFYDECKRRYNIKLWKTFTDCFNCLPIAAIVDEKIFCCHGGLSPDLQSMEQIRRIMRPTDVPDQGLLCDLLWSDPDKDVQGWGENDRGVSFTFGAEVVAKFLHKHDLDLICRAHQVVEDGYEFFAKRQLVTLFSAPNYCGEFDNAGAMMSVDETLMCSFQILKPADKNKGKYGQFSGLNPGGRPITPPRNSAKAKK
HIF act: HIF pathway transcriptional activation | U2OS HRE-luciferase reporter, luminescence; normalized: DMSO 0%, desferrioxamine 100% | 0.32% of 300,000 active | activation, % at 7.5 µM (by protocol) | AID 1910;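 active means mean activation of at least 10% of the iron chelator positive control signal, with at least half of replicates also reaching 10%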
NS3 helicase inh: blocks Hepatitis C virus NS3 helicase unwinding; NS3 helicase DNA unwinding, Cy5 molecular beacon fluorescence; inhibition, % at 10.9 µM; 0.56% of 290,000 active;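 active means inhibition above the mean of all tested compounds plus 3 SD, set per campaign, cut at about 35% in these data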
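System: NS3 helicase fragment of HCV / Schedule: 1 h at 25 °C / Control set: DMSO alone as 0% and 110 µM thioflavine S as 100% / Reagent: Cy5/quencher beacon DNA duplex and ATP to start / Technique: Cy5 fluorescence / Replication: singlicate / Evaluation: % inhibition of end-to-start signal ratio versus controls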
PP5 inh: inhibitors of human protein phosphatase 5 (PP5); P53041; purified PP5c, OMFP substrate fluorescence; inhibition, % at 6.7 µM; AID 1987; 0.18% of 320,000 active;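 active means inhibition above the campaign's mean inhibition across all tested compounds plus 3 SD, cut at about 9.5% in these data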
PP5 inh confirm: PP5 (human) inhibition, confirmation. 22% of 460 active. inhibition, % at 6.7 µM. AID 2331. shares compounds with PP5 inh. Purified PP5, fluorogenic phosphatase substrate, fluorescence; in the data active means inhibition above about 9.5%
PP1 counter 3x: counter-screen for PP5 inhibitors: human PP1 phosphatase inhibition. shares compounds with PP5 inh. PP1 enzyme, fluorescent phosphatase substrate. inhibition, % at 6.7 µM. 4% of 460 active. AID 2355; in the data active means inhibition above about 16%
Hits are given with their value; - = inactive; . = no result given; ! = repeats disagree.

SMILES	DNA FID counter	PP1 counter	HIF act	NS3 helicase inh	PP5 inh	PP5 inh confirm	PP1 counter 3x
O=C(Nc1ccc(Br)cc1)c1cccn1-c1ncc(C(F)(F)F)cc1Cl	-	-	-	-	11	-	-
CC1=NN(c2ccccc2)C(=O)/C1=C\C=C1/N(C)c2ccccc2C1(C)C	-	-	-	-	10	-	-
CCOc1ccc(NC(=O)N2CCC(C(N)=O)(N3CCCCC3)CC2)cc1	-	-	-	-	11	-	-
COc1ccccc1CNC(=O)COC(=O)C1CCN(S(=O)(=O)c2ccccc2)CC1	.	-	-	.	-	.	.
NC(=O)c1ccc(C(F)(F)F)n(Cc2c(Cl)cccc2Cl)c1=O	-	-	-	-	12	-	-
Cc1cccc(NC(=O)CSc2nnc(-c3ccco3)c(-c3ccco3)n2)c1	-	.	.	-	.	.	.
O=C(O)CCC(=O)c1c[nH]c2ccccc12	-	-	-	-	12	-	-
CCOc1ccc(/C=C2\SC(=S)N(NS(=O)(=O)c3ccc(C)cc3)C2=O)cc1OC	-	-	-	-	-	.	.
CCOC(=O)c1cnc(-n2nc(C)cc2C)nc1NC	-	-	-	-	-	.	.
Cc1ccnc(NS(=O)(=O)c2cnc(Cl)c(Br)c2)c1	-	-	-	-	-	.	.
Clc1cccc(OCCN2CCOCC2)c1	-	-	-	-	-	.	.
COc1ccc(/C(O)=C2/C(=O)C(=O)N(c3ccccn3)C2c2ccc(OC)cc2)cc1 (stereo not given)	-	.	-	-	.	.	.
O=C(ON=C1CCN(c2ccc([N+](=O)[O-])cc2)CC1)c1ccccc1	-	-	-	-	9.7	-	-
C(=N\c1nccs1)/c1cccnc1	-	-	-	-	-	.	.
COc1ccc(C(=O)Cn2nc(CNc3ccc(Br)cc3)[n+]3c2CCCCC3)cc1	-	-	-	-	-	.	.
Cc1cc(C(=O)N2CCc3ccccc32)c2ccccc2n1	-	-	-	-	9.8	-	-
Cc1cc(F)ccc1NS(=O)(=O)c1c(C(=O)N2CCOCC2)c(C)n(C)c1C	-	-	-	-	-	.	.
O=C(CCN1CCN(CCO)CC1)Nc1ccc(OCc2ccccc2)cc1	-	-	-	-	10	-	-
Cc1ccc2c(Cl)c(C(=O)NCc3cccnc3)sc2c1	-	-	-	-	11	-	-
COc1ccc(OC)c(/C=C2\SC(=S)N(NS(=O)(=O)c3ccc(C)cc3)C2=O)c1	-	-	-	-	-	.	.
CCOC(=O)c1ccc(NC(=O)CSc2ccc(-c3ccncc3)nn2)cc1	-	-	-	-	-	.	.
O=C1C(=O)N(c2ccccn2)C(c2ccc(F)cc2)/C1=C(/O)c1ccc(Br)cc1 (stereo not given)	-	-	-	-	-	.	.
COc1ccc(O)c(/C=N/NC(=S)Nc2cccc(S(=O)(=O)N(C)C)c2)c1	-	-	42	-	12	-	-
Cn1c(=O)c2ccccc2n(Cc2ccccc2Cl)c1=O	-	-	-	-	-	.	.
O=C(NCCCCc1ccccc1)c1ccccc1F	-	-	-	-	12	-	-
SMILES	DNA FID counter	PP1 counter	HIF act	NS3 helicase inh	PP5 inh	PP5 inh confirm	PP1 counter 3x
Cc1cc(C)cc(C(=O)N[C@@H](C)C(=O)N2CCC3(CC2)NCCc2[nH]cnc23)c1	-	-	-	-	-	.	.
COC(=O)CCC(=O)OC1(C)C(=O)C2=CN(CC(C)C)C(c3ccc(OC)cc3)=CC2=C(Br)C1=O (stereo not given)	.	-	-	.	15	31	-
OC(CN1CCOCC1)CN1CCOCC1	-	-	-	-	-	.	.
Nc1ccccc1C(=O)N1CCc2ccccc21	-	-	-	-	10	-	-
CCn1cc(C(=O)NCCCN2CCN(C)CC2)c(=O)c2cc(S(=O)(=O)N3CCc4ccccc4C3)ccc21	-	-	-	-	-	.	.
CCNC(=S)NS(=O)(=O)c1ccc(CC)cc1	-	-	-	-	10.0	-	-
CCOc1ccc(NC(=O)COC(=O)CCCc2c[nH]c3ccccc23)cc1	-	-	-	-	9.8	-	-
CC(C)N(CCc1ccncc1)C(=O)Nc1ccc(Cl)c(Cl)c1	-	-	-	-	-	.	.
COC(=O)c1c(NC(=O)C2C3CCC(O3)C2C(=O)O)sc2c1CCCCCC2 (stereo not given)	-	-	-	-	12	-	-
CCc1ccc(C(=O)NNC(=S)Nc2ccc(S(N)(=O)=O)cc2)s1	-	-	-	-	14	-	-
Cc1cccc(-c2nnc(NC(=O)c3ccc(Cl)cc3)o2)c1	-	-	-	-	9.6	-	24
COc1ccc(Cn2c(C(F)(F)F)ccc(C(N)=O)c2=O)cc1	-	-	-	-	-	.	.
CC(=O)c1cccc(NC(=O)C(C)N2CCc3ccccc3C2)c1 (stereo not given)	-	-	-	-	-	.	.
O=C1c2ccccc2C(=O)C1(O)O	.	-	.	.	16	-	-
CC1=C(C(N)=O)S(=O)(=O)c2ccccc21	-	-	-	-	-	.	.
CCSc1ccc(-c2nn(-c3ccccc3)cc2/C=C(/C#N)C(=O)NCCCOC)cc1	-	-	.	-	-	.	.
CN(C)S(=O)(=O)c1cccc(C(=O)NCc2cccs2)c1	-	-	-	-	-	.	.
CCc1ccc(CN(C)C(=O)CCc2nc3ccccc3n(-c3ccc(OC)cc3)c2=O)cc1	-	-	-	-	10	-	-
Cc1ccc(-c2ccccc2)n1-c1ccc(C(=O)O)cc1	-	-	-	-	-	.	.
Cc1ccccc1C(=O)N(C)c1ccccc1C(=O)NCc1ccccc1	-	-	-	-	-	.	.
Cc1ccc(SCC(=O)OCC(=O)N2CCN(C(=O)c3ccco3)CC2)c(C)c1	.	-	-	.	-	.	.
Cc1ccc(C(=O)NNc2cc(N3CCCC3)nc(N3CCCC3)n2)cc1	-	-	-	-	17	40	-
CCOC(=O)N1CCC2(CC1)NCCc1c2[nH]c2ccccc12	-	-	-	-	12	-	-
CC(C)NC(=O)C(=O)Nc1cc2c3c(c1)C(C)C(=O)N3CCC2 (stereo not given)	-	-	-	-	-	.	.
Nc1nnc(SCc2ccc(F)cc2Cl)s1	-	-	-	-	13	-	-
CCOc1ccc(N(CC(=O)Nc2c(C)cccc2C)S(=O)(=O)c2c(C)[nH]c(=O)[nH]c2=O)cc1	-	-	-	-	12	-	-
CCOc1ccc(-c2[nH]ncc2Oc2cccc(OC)c2)c(O)c1	-	-	-	-	12	-	-
CCOc1ccc(C2c3cc(OC)c(OC)cc3CC(=O)N2c2ccc(OC)cc2)cc1 (stereo not given)	-	-	-	-	9.7	-	-
